Converted amounts (≈) assume the structure as drawn.

The first experiment has as its system Mycobacterium tuberculosis. The experiment can be described thus: Antitubercular activity against Mycobacterium tuberculosis H37Rv by agar dilution method. It counts as functional. The gist of the method:
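M. tuberculosis H37Rv on Middlebrook 7H11 agar with OADC, agar dilution per NCCLS-type MIC method, pH 7.4. MIC taken as the lowest concentration inhibiting 99% of bacterial growth, determined in duplicate.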
On the technique in general: In agar dilution, organisms are placed on agar that contains the substance at set levels.
In the case of `COc1ccc(C(c2c(C)[nH]n(-c3ccccc3)c2=O)c2c(O)ccc3ccccc23)cc1` (stereo not given), the lowest concentration to inhibit growth (MIC) was 28.6 µM (≈ 12.5 µg/mL).
`Cc1ccc(C(c2c(C)[nH]n(-c3ccccc3)c2=O)c2c(O)ccc3ccccc23)cc1` (stereo not given) came in with a minimal inhibitory concentration (MIC) of 29.7 µM (≈ 12.5 µg/mL).
On the same count and under the same terms, to `Cc1[nH]n(-c2ccc(Cl)cc2)c(=O)c1C(c1ccc(Cl)cc1)c1c(O)ccc2ccccc12` (stereo not given) belongs 6.6 µM (≈ 3.14 µg/mL).
The same measure, in the same setting: to `CC[C@@H](CO)NCCN[C@@H](CC)CO` [ETHAMBUTOL] belongs 7.6 µM (≈ 1.55 µg/mL); to `NNC(=O)c1ccncc1` [ISONIAZID], 0.4 µM (≈ 0.0549 µg/mL); to `Cc1[nH]n(-c2ccc(F)cc2)c(=O)c1C(c1ccc(F)cc1)c1c(O)ccc2ccccc12` (stereo not given), 7.1 µM (≈ 3.14 µg/mL).
Still for that read-out and setting: to `Cc1[nH]n(-c2ccccc2)c(=O)c1C(c1ccccc1)c1c(O)ccc2ccccc12` (stereo not given) belongs 30.8 µM (≈ 12.5 µg/mL); to `Cc1[nH]n(-c2ccccc2)c(=O)c1C(c1ccccc1[N+](=O)[O-])c1c(O)ccc2ccccc12` (stereo not given), 13.8 µM (≈ 6.23 µg/mL).
In turn, `Cc1[nH]n(-c2ccc(F)cc2)c(=O)c1C(c1ccc(Cl)cc1)c1c(O)ccc2ccccc12` (stereo not given) showed an MIC of 3.4 µM (≈ 1.56 µg/mL).
`Cc1ccc(C(c2c(C)[nH]n(-c3ccc(F)cc3)c2=O)c2c(O)ccc3ccccc23)cc1` (stereo not given) gave a minimal inhibitory concentration (MIC) of 14.2 µM (≈ 6.23 µg/mL).
The same measure, in the same setting: to `Cc1[nH]n(-c2ccc(F)cc2)c(=O)c1C(c1ccccc1)c1c(O)ccc2ccccc12` (stereo not given) belongs 14.7 µM (≈ 6.24 µg/mL); to `Cc1[nH]n(-c2ccccc2)c(=O)c1C(c1ccc(Cl)cc1)c1c(O)ccc2ccccc12` (stereo not given), 14.1 µM (≈ 6.22 µg/mL); to `Cc1[nH]n(-c2ccccc2)c(=O)c1C(c1ccc(C(C)C)cc1)c1c(O)ccc2ccccc12` (stereo not given), 14 µM (≈ 6.28 µg/mL).
Still for that read-out and setting: to `Cc1[nH]n(-c2ccc(F)cc2)c(=O)c1C(c1ccc([N+](=O)[O-])cc1)c1c(O)ccc2ccccc12` (stereo not given) belongs 3.3 µM (≈ 1.55 µg/mL); to `Cc1[nH]n(-c2ccc(F)cc2)c(=O)c1C(c1cccc([N+](=O)[O-])c1)c1c(O)ccc2ccccc12` (stereo not given), 6.7 µM (≈ 3.15 µg/mL).
Consider `Cc1[nH]n(-c2ccc(F)cc2)c(=O)c1C(c1ccc(Cl)cc1Cl)c1c(O)ccc2ccccc12` (stereo not given), for which the MIC worked out at 1.6 µM (≈ 0.789 µg/mL).
Same read-out and setting: to `CO[C@H]1/C=C/O[C@@]2(C)Oc3c(C)c(O)c4c(O)c(c(/C=N/N5CCN(C)CC5)c(O)c4c3C2=O)NC(=O)/C(C)=C\C=C\[C@H](C)[C@H](O)[C@@H](C)[C@@H](O)[C@@H](C)[C@H](OC(C)=O)[C@@H]1C` [RIFAMPIN] belongs 0.1 µM (≈ 0.0823 µg/mL); to `Cc1[nH]n(-c2ccccc2)c(=O)c1C(c1ccc([N+](=O)[O-])cc1)c1c(O)ccc2ccccc12` (stereo not given), 6.9 µM (≈ 3.12 µg/mL).

The subject of the next experiment is Mycobacterium tuberculosis. Put plainly: Ratio of MIC for ciprofloxacin to compound for Mycobacterium tuberculosis H37Rv by agar dilution method. It counts as functional. The gist of the method: (§1)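 Ratio of reference-drug MIC to test-compound MIC. Both MICs were measured against M. tuberculosis H37Rv by agar dilution on OADC-supplemented Middlebrook 7H11 at pH 7.4, with 99% growth inhibition as endpoint, in duplicate.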
Consider `Cc1[nH]n(-c2ccc(F)cc2)c(=O)c1C(c1ccc(Cl)cc1Cl)c1c(O)ccc2ccccc12` (stereo not given), for which the Ratio is reported as 2.94.

A further experiment has as its system Mycobacterium tuberculosis. Put plainly: Ratio of MIC for ethambutol to compound for Mycobacterium tuberculosis H37Rv by agar dilution method. It counts as functional. The gist of the method: as §1
Turning to `Cc1[nH]n(-c2ccc(F)cc2)c(=O)c1C(c1ccc(Cl)cc1Cl)c1c(O)ccc2ccccc12` (stereo not given), the Ratio came to 4.75.

As a reminder, the MIC is the least concentration at which growth counts as inhibited. A higher MIC goes with a need for much substance.

The record behind these values is ChEMBL document CHEMBL1828595, “A facile four-component sequential protocol in the expedient synthesis of novel 2-aryl-5-methyl-2,3-dihydro-1H-3-pyrazolones in water and their antitubercular evaluation” (2011).
